Compound activity (PubChem)
PAFAH2 inh: PAFAH2 enzyme inhibitors, primary screen, biochemical, fluorescence polarization, human; recombinant PAFAH2, FP-rhodamine activity probe; inhibition, % at 3.39 µM; actives 0.99% (n = 340,000);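 active means inhibition above the mean over all tested compounds plus 3 SD, cut at about 30% in these data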;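 further: inhibitors block probe labeling of enzyme so polarization drops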
PAFAH1B2 inh: PAFAH1B2 enzyme inhibitors, primary screen, biochemical, fluorescence polarization, human | Platelet-activating factor acetylhydrolase IB subunit alpha2 (Homo sapiens), P68402 | recombinant PAFAH1B2, FP-rhodamine activity probe | inhibition, % at 3.39 µM | actives 1.2% (n = 340,000) | AID 492953, 2010;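 active means inhibition above the mean of all tested compounds plus 3 SD, cut at about 24% in these data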
Target sequence (P68402 whole entry, looked up): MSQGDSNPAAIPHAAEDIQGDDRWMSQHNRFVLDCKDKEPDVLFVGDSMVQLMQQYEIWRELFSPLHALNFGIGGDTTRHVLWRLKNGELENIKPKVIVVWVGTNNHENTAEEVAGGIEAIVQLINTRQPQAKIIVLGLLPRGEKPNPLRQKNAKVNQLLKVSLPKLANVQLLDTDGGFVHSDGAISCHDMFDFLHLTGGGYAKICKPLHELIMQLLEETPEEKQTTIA
Apaf-1 inh: inhibitors of human Apaf-1 apoptosome, primary screen, biochemical, DEVD-Rh110 fluorescence, uHTS | actives 0.71% (n = 330,000) | inhibition, % at 20 µM | reconstituted apoptosome caspase-3 activity | Apoptotic protease-activating factor 1 (Homo sapiens), O14727 | AID 489030, 2010; active means inhibition of at least 40% at 20 µM
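Material: reconstituted apoptosome with Apaf-1, cytochrome c, caspase-9, procaspase-3, dATP; medium: pH 7.5 Hepes buffer with CHAPS, BSA, DTT; also added: cytochrome c and DEVD-Rh110 substrate; timing: 30 min plus 50 min, RT; signal: Rh110 fluorescence intensity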
PAFAH1B3 FP inh: PAFAH1B3 enzyme inhibitors, primary screen, biochemical, fluorescence polarization, human; Platelet-activating factor acetylhydrolase IB subunit alpha1 (Homo sapiens), Q15102; recombinant PAFAH1B3, FP-rhodamine probe; inhibition, % at 3.39 µM; actives 0.28% (n = 340,000);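 active means inhibition above the screen-wide average of all tested compounds plus 3 SD, cut at about 25% in these data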
TDP2 inh: human TDP2 enzyme inhibitors, primary screen, biochemical, epi absorbance, recombinant enzyme | T5PNP hydrolysis, p-nitrophenol absorbance 415 nm | inhibition, % at 12.8 µM | actives 0.34% (n = 370,000);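 active means inhibition above the mean of all tested compounds plus 3 SD, set per campaign, cut at about 25% in these data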
Target sequence (O95551 whole entry, looked up): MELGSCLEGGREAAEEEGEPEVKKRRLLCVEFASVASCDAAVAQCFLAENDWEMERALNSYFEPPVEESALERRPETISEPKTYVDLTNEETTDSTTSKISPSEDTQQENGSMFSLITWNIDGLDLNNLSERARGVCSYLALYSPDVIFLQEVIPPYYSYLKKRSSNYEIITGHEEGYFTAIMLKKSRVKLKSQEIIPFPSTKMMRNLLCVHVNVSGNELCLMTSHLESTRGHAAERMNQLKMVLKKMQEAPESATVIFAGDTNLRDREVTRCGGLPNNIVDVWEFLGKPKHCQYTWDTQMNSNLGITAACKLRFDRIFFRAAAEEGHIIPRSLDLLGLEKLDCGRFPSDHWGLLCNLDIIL
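Material: recombinant human TDP2; quantity: TDP2 enzyme at 120 nM final; medium: Tris-HCl pH 7.5 with MgCl2; compound: single concentration, 12.8 µM nominal, with 1% DMSO; incubation: 2 h enzyme incubation at 37 °C; signal: epi absorbance; measure: percent inhibition; benchmarks: high control without enzyme, low control DMSO plus TDP2; repeats: singlicate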
Of the large screens only hits and unclear results are named; the others gave an inactive call; ! = repeats disagree. A selection: hits, their analogues and other compounds. The true share with any hit is near 2.3%.

Cc1cc(C)cc(C(=O)OCC(=O)NCc2ccco2)c1	none
CC(Nc1ccc(Cl)cc1)c1cc(Cl)ccc1O (stereo not drawn)	PAFAH1B2 inh 43.4
COc1ccc(N=CC2=C(Nc3ccc(OC)cc3)c3c(C)nn(-c4ccccn4)c3CC2)cc1	Apaf-1 inh 93 (no result: PAFAH2 inh, PAFAH1B2 inh, PAFAH1B3 FP inh, TDP2 inh)
O=C(Cc1ccccc1)N/N=C/c1cc(Br)cc(Br)c1O	none
CCN(CC)c1ccc(/C=C(\C#N)C(=O)c2ccc(Br)cc2)cc1	PAFAH2 inh 81.1, PAFAH1B2 inh 55.2, PAFAH1B3 FP inh 41.0 (no result: Apaf-1 inh)
OCc1cc(C(O)CNCCCCCCOCCCCc2ccccc2)ccc1O (stereo not drawn)	Apaf-1 inh 42!
COc1ccc(Nc2ncnc3sc(-c4ccccc4)cc23)cc1OC	PAFAH1B3 FP inh 31.9
C[C@@H]1CN([C@H](C)CO)C(=O)c2cc(NS(=O)(=O)c3ccc(F)cc3)ccc2O[C@@H]1CN(C)Cc1ccc(Cl)c(Cl)c1	PAFAH1B2 inh 24.6
Cc1ccc(C)c(NC(=O)CN(C)C(=O)c2ccc3[nH]c4c(c3c2)CC(C)CC4)c1 (stereo not drawn)	PAFAH1B2 inh 40.4
COc1cc(C(=O)N/N=C/c2ccc(OC(=O)c3cccc(C)c3)c(OC)c2)ccc1O	PAFAH1B3 FP inh 30.8
O=C(O)c1ccccc1N/N=C/c1cc(Br)cc(Br)c1O	PAFAH2 inh 35
C=CCN1[C@H](Cc2ccccc2)COc2cc(N3CCSCC3)ccc2S1(=O)=O	none (no result: PAFAH2 inh, PAFAH1B2 inh, Apaf-1 inh, PAFAH1B3 FP inh)
CC[C@]12c3[nH]c4ccccc4c3CCN1C(=O)C(CC(=O)NC/C=C(\C)CCC=C(C)C)C[C@@H]2C(=O)N1CCN(C(=O)c2ccco2)CC1 (stereo partly drawn)	none
CCCCOCCCNC(=O)C[C@H]1C[C@@]2(C(=O)OC)C(=C[C@H](C(C)(C)C)O[C@@H]2C)N(Cc2ccc(Cl)cc2Cl)C1=O	none (no result: PAFAH2 inh, PAFAH1B2 inh, Apaf-1 inh, PAFAH1B3 FP inh)
CN(Cc1c(C(=O)N/N=C/c2ccccc2)nnn1-c1nonc1N)c1ccccc1	none
CCN(CC(=O)Nc1ccc(OC)cc1)C(=O)c1ccc2[nH]c3c(c2c1)CC(C)CC3 (stereo not drawn)	PAFAH1B2 inh 27.2
O=C1CC(CC(=O)N/N=C/c2ccccc2[N+](=O)[O-])=NN1	Apaf-1 inh 46
CCCCOc1ccc(S(=O)(=O)NC(=O)NCc2ccc(OCCC)cc2)cc1	PAFAH1B2 inh 42
COc1ccc(N2CC(C(=O)O)CC2=O)cc1 (stereo not drawn)	none
COCCCNC(=O)C[C@H]1C[C@@]2(C(=O)OC)C(=C[C@H](C3CCCC3)O[C@@H]2C)N(Cc2ccco2)C1=O	none (no result: PAFAH2 inh, PAFAH1B2 inh, Apaf-1 inh, PAFAH1B3 FP inh)
CCc1ccc(C(=O)/C=C2\Sc3ccccc3NC2=O)cc1	PAFAH2 inh 36
O=S(=O)(Nc1cc(Sc2ncn[nH]2)c(O)c2ccccc12)c1ccccc1	Apaf-1 inh 93.6, TDP2 inh 70.6 (no result: PAFAH2 inh, PAFAH1B2 inh, PAFAH1B3 FP inh)
N#Cc1c(N)n(CCOC(=O)c2cccc([N+](=O)[O-])c2)c2nc3ccccc3nc12	none
O=C(CSCc1ccc(Br)cc1)N1CCOCC1	PAFAH1B2 inh 26.3
Nc1[nH]c(C(=O)c2ccc(Br)cc2)c(-c2ccc(Cl)cc2)c1C(=O)NCCc1c[nH]c2ccccc12	none (no result: PAFAH2 inh, PAFAH1B2 inh, Apaf-1 inh, PAFAH1B3 FP inh)
C[C@@H]1COC(=O)[C@H](Cc2ccc(F)cc2)C/C=C\C[C@@H](CC(=O)N[C@H](CO)Cc2ccccc2)C(=O)N1	PAFAH1B2 inh 27
CCCCN1CC(O)=C(c2nc3ccccc3s2)C1=N	PAFAH2 inh 48.7
O=C1C2=C(c3ccccc31)[N+](=O)C1CCCCC1N2[O-] (stereo not drawn)	Apaf-1 inh 54, TDP2 inh 25
CCOc1cc(/C=C2\N=C(SC)SC2=O)cc([N+](=O)[O-])c1OC(C)=O	none (no result: TDP2 inh)
CCO/C=C1/C(=O)N(Cc2ccccc2)C(=O)c2ccccc21	Apaf-1 inh 62
COc1ccc(/C=C2\CC3(OC(=O)c4cccc(F)c4)CCCN2C3)cc1 (stereo not drawn)	none (no result: PAFAH2 inh, PAFAH1B2 inh, Apaf-1 inh, PAFAH1B3 FP inh)
O=C(NCc1cccs1)c1cccc(Nc2nc3ccc(Br)cc3[nH]2)c1	PAFAH1B2 inh 27, PAFAH1B3 FP inh 32
N#CC1=C(c2ccccc2)/C(=C/c2ccccc2)OC1=O	none
CC(=O)OCn1nnc2ccccc2c1=O	none
CN(/C(=N/S(=O)(=O)c1cccs1)c1ccccc1)c1ccccc1	none
Cc1cc(C)cc(NS(=O)(=O)c2cccs2)c1	none
O=S(=O)(NCCSc1ccccn1)c1ccc(Br)cc1	PAFAH1B2 inh 25
CCOc1cc(/C=C2\N=C(SCC)SC2=O)cc([N+](=O)[O-])c1OC(C)=O	PAFAH2 inh 53.4, PAFAH1B2 inh 24.4
O=C(O)CC/C(=N/NC(=O)CNC(=O)Cc1ccc(Cl)cc1)c1ccccc1	PAFAH1B2 inh 24
CN(C)S(=O)(=O)c1ccc(NC(=O)CN2CCCCCC2)cc1	none
O=C(Nc1ccc([N+](=O)[O-])cc1)c1ccccc1F	none
NC(=S)n1[nH]c(-c2ccc([N+](=O)[O-])cc2)c(N=Nc2ccc(Cl)cc2)c1=O	PAFAH2 inh 40.6 (no result: Apaf-1 inh, TDP2 inh)
NC(=S)Nc1cccc2cnccc12	none
Cc1ccc(C(C)C)c(OCc2ccc(C(=O)N/N=C/c3ccc(O)c(O)c3)cc2)c1	PAFAH1B3 FP inh 34.0
COc1ccc(-c2coc3c(CN4CCCCC4)c(O)c(CN4CCCCC4)c(O)c3c2=O)cc1	Apaf-1 inh 42 (no result: PAFAH2 inh, PAFAH1B2 inh, PAFAH1B3 FP inh, TDP2 inh)
CN(C)c1ccc2c(c1)C(=NO)c1ccccc1-2	none (no result: Apaf-1 inh, TDP2 inh)
O=C(O)c1cc(Cl)c2c(c1)[C@@H]1C=CC[C@@H]1[C@H](c1ccc(S(=O)(=O)N3CCOCC3)cc1)N2	PAFAH2 inh 41 (no result: Apaf-1 inh, TDP2 inh)
O=C(Nc1nc2ncccn2c1-c1ccc(F)cc1)c1ccccc1	none (no result: PAFAH2 inh, PAFAH1B2 inh, Apaf-1 inh, PAFAH1B3 FP inh)
Cc1onc(-c2ccccc2Cl)c1C(=O)Oc1cc(N)n(S(=O)(=O)c2ccc(F)cc2)n1	PAFAH1B2 inh 35.9
O=C(CNC(=O)c1cccc(Br)c1)N/N=C/c1cc(Br)cc(Br)c1O	PAFAH1B2 inh 31
COC(=O)C1CN(Cc2cn(CCC3OCCO3)nn2)CCS(=O)(=O)N1Cc1ccc(F)cc1 (stereo not drawn)	none (no result: PAFAH2 inh, PAFAH1B2 inh, Apaf-1 inh, PAFAH1B3 FP inh)
COc1ccc(S(=O)(=O)Nc2ccc3c(c2)C(=O)N([C@H](C)CO)C[C@H](C)[C@@H](CN(C)S(=O)(=O)c2ccc(OC)cc2)O3)cc1	none (no result: Apaf-1 inh)
O=C(CCS(=O)(=O)c1ccc2c(c1)NC(=O)CS2)NCCc1ccc(Cl)cc1	PAFAH1B2 inh 26.0
COc1ccc(CC(=O)OCn2nnc3ccccc3c2=O)cc1	none
O=C(Nc1ccc2nc3n(c(=O)c2c1)CCCCC3)c1cc([N+](=O)[O-])ccc1F	none
CCOc1ccc(/C=N/n2c(-c3n[nH]c4c3CCC4)n[nH]c2=S)cc1	none (no result: PAFAH2 inh, PAFAH1B2 inh, Apaf-1 inh, PAFAH1B3 FP inh)
